The list is not random: actives were taken first. Their share in the collection is about 4.5%.
TAAR1 agonist = human TAAR1 agonism. CHO RD-HGA16 TAAR1, Fluo-8 calcium fluorescence; vehicle wells 0%, saturating PEA agonist 100%. activation, % at 3 µM. hit rate 0.99% among 360,000. AID 624467;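 active = activation above the mean activation of all test compounds in the run plus 3 SD, cut at about 38% in these data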
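System: CHO-derived RD-HGA16 cells with stable Gα16 and human TAAR1. Times: 17-24 h plating, Fluo-8 75 min 37 °C, 30 min RT. Measured by: calcium-sensitive Fluo-8 signal, excitation 470-495, emission 515-575 nm. Read-out basis: % activation relative to PEA EC100 response. Control set: DMSO and PEA EC100. Repeats: no replicates (n 1).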
CHO parental Ca = counter-screen for OX1R antagonists: effect in parental CHO cells; parental CHO-K1, ATP-induced calcium, Fluo-8 fluorescence; inhibition, % at 5.6 µM; hit rate 0.63% among 330,000; AID 463079;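 active = inhibition above that plate's mean sample inhibition plus 3 SD, cut at about 26% in these data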;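 also: 0% = ATP-challenged DMSO wells and 100% = DMSO wells without ATP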
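Test system: parental CHO cells; detection: calcium-sensitive Fluo-8 fluorescence; evaluation: percent inhibition of calcium signal; also added: ATP as calcium-mobilizing challenge; repeats: one well per compound; control set: ATP-challenged DMSO wells low, unchallenged DMSO wells high; compound: single nominal dose of 5.6 µM per compound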
OX1R antag-1 = blocks the human orexin 1 receptor; hit rate 0.43% among 330,000; CHO/OX1R cells, Fluo-8 calcium fluorescence, orexin A; O43613; inhibition, % at 5 µM;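 active = inhibition above its plate's threshold, mean inhibition of all tested compounds on the plate plus 3 SD, cut at about 37% in these data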;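 also: 0% = orexin A challenge wells and 100% = SB-334867-A antagonist wells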
Target sequence (O43613 whole entry, looked up): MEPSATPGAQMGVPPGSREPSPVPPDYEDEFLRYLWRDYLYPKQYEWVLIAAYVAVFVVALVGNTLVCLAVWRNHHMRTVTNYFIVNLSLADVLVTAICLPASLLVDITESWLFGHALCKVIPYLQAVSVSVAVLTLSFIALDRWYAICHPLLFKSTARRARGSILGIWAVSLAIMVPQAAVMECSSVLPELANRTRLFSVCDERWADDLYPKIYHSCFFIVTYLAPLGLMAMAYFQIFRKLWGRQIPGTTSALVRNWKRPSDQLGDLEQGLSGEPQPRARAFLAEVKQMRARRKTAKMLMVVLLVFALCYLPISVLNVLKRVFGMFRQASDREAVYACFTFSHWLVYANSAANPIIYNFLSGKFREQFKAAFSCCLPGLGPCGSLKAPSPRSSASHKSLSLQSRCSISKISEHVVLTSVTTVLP
TAAR1 antag = human TAAR1 antagonism; inhibition, % at 3 µM; Q96RJ0; hit rate 1.5% among 360,000; AID 624466; CHO RD-HGA16 TAAR1, Fluo-8 calcium fluorescence, antagonist;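 active = inhibition above a per-plate cutoff, the mean inhibition of test compounds on that plate plus 3 SD, cut at about 49% in these data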;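 also: 0% = DMSO plus EC80 beta-PEA response and 100% = DMSO alone without agonist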
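Test system – hTAAR1-expressing CHO RD-HGA16 cells, Gα16-coupled · Reagent – β-PEA at EC80 concentration, post-compound challenge · Compound dosing – 3 µM, single point · Timing – 140 s kinetic read after compound, 140 s after agonist · Detection – Fluo-8 intracellular calcium dye fluorescence, real-time kinetic reads · Control set – DMSO and EC80 PEA controls · Repeats – n of 1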
GPR7 antag = antagonists of human GPR7 (neuropeptides B/W receptor 1); P48145; GPR7-expressing cells, fluorescence antagonist assay; inhibition, % at 4.4 µM; hit rate 1.1% among 290,000; in the data active = inhibition above about 16%, passing the limit was not always enough;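 also: cells stimulated with the agonist NPW; 0% = agonist with vehicle and 100% = vehicle without agonist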
OX1R antag-2 = OX1R (human) antagonism. hit rate 1.8% among 330,000. O43613. inhibition, % at 6.6 µM. OX1R-expressing cells, FRET antagonist read-out. AID 485270; in the data active = inhibition mostly above about 38%, no sharp cut-off; inactive = mostly below about 40%;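 also: 0% = agonist challenge alone and 100% = reference antagonist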
OX1R HTRF confirm = confirmation of human orexin 1 receptor antagonists, HTRF format; shares compounds with OX1R antag-2; OX1R-expressing cells, HTRF antagonist assay; inhibition, % at 6.6 µM; hit rate 49% among 1,800; in the data active = inhibition above about 55%;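 also: CHO cells expressing OX1R stimulated with orexin A at about EC80; 0% = agonist challenge alone and 100% = reference antagonist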
CHO-K1 HTRF cnt = counter-screen: parental CHO-K1 HTRF response; shares compounds with OX1R antag-2; parental CHO-K1 cells, HTRF counterscreen; inhibition, % at 6.6 µM; hit rate 48% among 1,800; in the data active = inhibition above about 17%;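 also: 0% = agonist challenge with vehicle and 100% = vehicle alone without agonist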
An asterisk follows results filed as active; / = no result given.

SMILES	TAAR1 agonist	CHO parental Ca	OX1R antag-1	TAAR1 antag	GPR7 antag	OX1R antag-2	OX1R HTRF confirm	CHO-K1 HTRF cnt
C=CCn1c(=N)c(C#N)cc2c(=O)n3ccccc3nc21	4	-2	-9	13	-12	102*	55*	78*
O=C1SCCC1NS(=O)(=O)c1ccc([N+](=O)[O-])cc1 (stereo not drawn)	1	-11	-7	-19	-2	96*	28	24*
O=C(COC(=O)c1ccccc1NCCO)NCCc1ccccc1	11	-18	-8	-11	/	7	/	/
Cc1ccc(S(=O)(=O)N2[C@@H](c3cccc(Cl)c3)C(C(=O)O)=CC[C@H]2c2ccc3c(c2)OCO3)cc1	5	-10	26	5	/	83*	87*	-1
CC(C)(C)OC(=O)CC[C@@H](C(=O)NCCCCCCCCCCC(=O)N1CCN(C(=O)OC(C)(C)C)CC1)n1cc(CCCCCNC(=O)OC(C)(C)C)nn1	8	-21	-31	42	/	26	/	/
Cc1ccc(-c2ocnc2C(=O)Nc2ccccc2NC(=O)c2ccccn2)cc1	-1	-22	-29	25	-4	20	/	/
CN(CCO)c1cc(N2CCN(C(=O)c3ccco3)CC2)c2nonc2c1[N+](=O)[O-]	0	3	2	-6	12	107*	43	48*
CN(Cc1c(F)cccc1Cl)C(=O)c1cccc(S(=O)(=O)N2CCN(Cc3ccccc3)CC2)c1	9	/	/	21	/	/	/	/
O=C1COc2ccc(C(=O)COC(=O)c3ccc4ccccc4n3)cc2N1	4	-6	-8	30	-5	19	/	/
CSCCCc1cn([C@@H](CO)C(=O)NCCCCCCCCCCC(=O)N2CCNCC2)nn1	8	-13	-21	4	/	20	/	/
COc1ccc(NC(=O)C2=CC(c3ccc(C)cc3)=NS(=O)(=O)N2C)cc1OC	4	3	-7	1	-4	14	/	/
O=C(OCC(=O)N1CCCC1)c1cc([N+](=O)[O-])ccc1Cl	2	-5	-6	-3	7	118*	55	56*
CCC(=O)Nc1ccc(C(=O)Cn2ncc(Cl)c(Cl)c2=O)cc1	-2	-6	-3	11	6	41	/	/
O=[N+]([O-])c1cnc(Nc2ccc(Cl)cn2)c([N+](=O)[O-])c1	-1	-3	-5	-11	-9	97*	48	45*
CCOC(=O)c1cc2c(=O)n3ccccc3nc2n(CC(C)C)c1=NC(=O)c1ccco1	14	-5	-32	11	-2	117*	54	40*
COC(=O)c1cc2c(c3c4cc(C)ccc4n(S(=O)(=O)c4ccc(C)cc4)c13)C(=O)N(Cc1ccc(N(C)C)cc1)C2	-2	/	/	-4	/	/	/	/
O=C(COC(=O)c1cccc(N2C(=O)c3ccccc3C2=O)c1)Nc1ccccc1	4	-21	-14	23	-4	21	/	/
COC(=O)[C@]12CCCCC=C1N(Cc1ccc3c(c1)OCO3)C(=O)[C@H](CC(=O)N1CCN(C(=O)C3CC3)CC1)C2	10	/	/	27	/	/	/	/
CCNC(=O)C1(C)CCN1Cc1cc(-c2ccccc2)n(C)n1 (stereo not drawn)	1	/	/	5	/	/	/	/
O=Nc1c2nc3ccccc3n(O)c-2c2ccccc12	9	-14	-32	4	-12	91*	38	49*
Nc1[nH]c(C(=O)c2ccccc2)c(-c2ccccn2)c1C(=O)c1c[nH]c2ccccc12	1	/	/	-12	/	/	/	/
N#C/C(=C/C1=C(N2CCOCC2)C(=C/c2ccc(Cl)cc2)/CC1)C(=O)Nc1ccccc1F	4	/	/	1	/	/	/	/
Cc1cc(NC(=O)NC(=O)c2ccccc2NC(=O)CN)ccc1Oc1ncc(Br)cn1	14	/	/	-35	/	/	/	/
Cc1ccc2cc3cc(C(=O)NCCN4CCOCC4)oc3nc2c1	4	-8	-6	1	5	117*	46	38*
C=CCNC1=C(Cl)C(=O)c2ccccc2C1=O	-1	-11	-2	6	-2	140*	64*	94*
SMILES	TAAR1 agonist	CHO parental Ca	OX1R antag-1	TAAR1 antag	GPR7 antag	OX1R antag-2	OX1R HTRF confirm	CHO-K1 HTRF cnt
Cc1ccc(O)c(NC(=O)c2cc(-c3ccccc3Cl)on2)c1	-1	-3	16	-12	6	90*	83*	7
CCOC(=O)c1cc2c(=O)n3ccccc3nc2n(CCOC)c1=NC(=O)c1ccncc1	15	-12	-17	6	1	80*	58*	52*
CCN1CCN(CCCNC(=O)c2cc3cc4ccc(OC)cc4nc3o2)CC1	/	-23	-30	/	-8	104*	37	41*
COCCNc1nc(-c2ccc(OC)cc2C)c2sc(-c3ccccc3)cc2n1	1	/	/	22	/	/	/	/
COc1ccc(C(=O)NCCNc2nc3c(C)cccc3cc2C#N)cc1OC	10	-6	18	0	-9	90*	87*	8
CSc1nc(SCc2ccccc2)[nH]c(=O)n1	6	/	/	-39	/	/	/	/
O=C(COC(=O)c1cc(-c2ccncc2)nc2ccccc12)Nc1ccc2c(c1)OCO2	/	1	-1	/	0	152*	35	24*
CN1C(=O)/C(=C2/C=Cc3ccccc3N2CCCS(=O)(=O)O)SC1=S	16	-4	3	-13	3	100*	59*	97*
Cn1c(O)c(N=NC(=O)CNC(=O)c2ccco2)c2ccccc21	5	-13	-5	15	-3	79*	39	48*
O=C1c2ccc(-c3ccc4c(c3)C(=O)N(CCO)C4=O)cc2C(=O)N1CCO	8	-5	-9	24	0	174*	66*	82*
CCc1ccc(NC(=O)N2CCC(c3ccccc3)C2)cc1 (stereo not drawn)	0	-19	-7	-12	-10	11	/	/
O=[N+]([O-])c1cccc(COc2ncnc3cc([N+](=O)[O-])ccc23)c1	0	-4	-20	-32	-11	91*	46	48*
CCc1nnc(NS(=O)(=O)c2ccc(NC(=O)c3ccccc3O)cc2)s1	4	3	6	-6	2	2	/	/
CSc1ccc(S(=O)(=O)Nc2ccc(S(=O)(=O)Nc3ccc(C)cc3)cc2)cc1	34	-10	0	1	-2	0	/	/
CC(C)C(=O)N1CCC1(C)C(=O)Nc1ccccc1OC(F)F (stereo not drawn)	1	/	/	-9	/	/	/	/
CCOC(=O)c1cc2c(=O)n3ccccc3nc2n(CCCOC)c1=NC(=O)c1ccncc1	13	-19	-9	43	4	85*	34	33*
CC(=O)N(/N=C1\Sc2ccccc2C1=O)c1cccc(C)c1	10	2	9	7	2	105*	19	12
CC(=O)c1ccccc1NC(=O)COC(=O)/C=C/c1cccs1	6	-26	-18	31	/	18	/	/
COc1ccc(Nc2ccc(N3C(=O)CC(C)C3=O)cc2[N+](=O)[O-])cn1 (stereo not drawn)	5	12	-13	-3	0	78*	41	39*

Compound activity: PubChem, The Scripps Research Institute Molecular Screening Center
